# Laboratory results taken from ChEMBL document CHEMBL1142960, “Synthesis and structure-activity relationships for 2,4-dinitrobenzamide-5-mustards as prodrugs for the Escherichia coli nfsB nitroreductase in gene therapy” (J Med Chem, 2007).
# System: V79
# Assay: Antiproliferative activity against chinese hamster wild-type V79 NTR-ve cells after 18 hrs
# Format: functional, cell-based
# Conditions: Cricetulus griseus, V79, 18 h
row,SMILES,IC50
1,O=C(NCCn1ccnc1)c1cc(N(CCCl)CCCl)c([N+](=O)[O-])cc1[N+](=O)[O-],273 µM
2,O=C(NCCCN1CCOCC1)c1cc(N(CCBr)CCBr)c([N+](=O)[O-])cc1[N+](=O)[O-],148 µM
3,O=C(NCCCn1ccnc1)c1cc(N(CCCl)CCCl)c([N+](=O)[O-])cc1[N+](=O)[O-],174 µM
4,CN(C)CCNC(=O)c1cc(N(CCCl)CCCl)c([N+](=O)[O-])cc1[N+](=O)[O-],89 µM

# System: V79
# Assay: Antiproliferative activity against chinese hamster V79 NTRpuro cells after 18 hrs
# Format: functional, cell-based
# Conditions: Cricetulus griseus, V79, 18 h
row,SMILES,IC50
1,O=C(NCCn1ccnc1)c1cc(N(CCCl)CCCl)c([N+](=O)[O-])cc1[N+](=O)[O-],46 µM
2,O=C(NCCCN1CCOCC1)c1cc(N(CCBr)CCBr)c([N+](=O)[O-])cc1[N+](=O)[O-],16 µM
3,O=C(NCCCn1ccnc1)c1cc(N(CCCl)CCCl)c([N+](=O)[O-])cc1[N+](=O)[O-],32 µM
4,CN(C)CCNC(=O)c1cc(N(CCCl)CCCl)c([N+](=O)[O-])cc1[N+](=O)[O-],81 µM

# System: V79
# Assay: Selectivity ratio of IC50 for V79 NTR-ve cells to IC50 for V79 NTRpuro cells
# Format: functional, Cricetulus griseus
# Conditions: not given
row,SMILES,Ratio IC50
1,O=C(NCCn1ccnc1)c1cc(N(CCCl)CCCl)c([N+](=O)[O-])cc1[N+](=O)[O-],6.6
2,O=C(NCCCN1CCOCC1)c1cc(N(CCBr)CCBr)c([N+](=O)[O-])cc1[N+](=O)[O-],9.2
3,O=C(NCCCn1ccnc1)c1cc(N(CCCl)CCCl)c([N+](=O)[O-])cc1[N+](=O)[O-],7.4
4,CN(C)CCNC(=O)c1cc(N(CCCl)CCCl)c([N+](=O)[O-])cc1[N+](=O)[O-],1.1

# System: EMT6
# Assay: Antiproliferative activity against mouse wild type EMT6 NTR-ve cells after 18 hrs
# Format: functional, cell-based
# Conditions: EMT6, 18 h
row,SMILES,IC50
1,CS(=O)(=O)OCCN(CCCl)c1cc(C(=O)NCC(O)CO)c([N+](=O)[O-])cc1[N+](=O)[O-] (stereo unspecified),1210 µM
2,O=C(NCCn1ccnc1)c1cc(N(CCCl)CCCl)c([N+](=O)[O-])cc1[N+](=O)[O-],178 µM
3,O=C(NCCCN1CCOCC1)c1cc(N(CCBr)CCBr)c([N+](=O)[O-])cc1[N+](=O)[O-],56 µM
4,O=C(NCCCn1ccnc1)c1cc(N(CCCl)CCCl)c([N+](=O)[O-])cc1[N+](=O)[O-],187 µM
5,CN(C)CCNC(=O)c1cc(N(CCCl)CCCl)c([N+](=O)[O-])cc1[N+](=O)[O-],62 µM

# System: EMT6
# Assay: Antiproliferative activity against mouse EMT6 NTRpuro cells after 18 hrs
# Format: functional, cell-based
# Conditions: EMT6, 18 h
row,SMILES,IC50
1,CS(=O)(=O)OCCN(CCCl)c1cc(C(=O)NCC(O)CO)c([N+](=O)[O-])cc1[N+](=O)[O-] (stereo unspecified),3.81 µM
2,O=C(NCCn1ccnc1)c1cc(N(CCCl)CCCl)c([N+](=O)[O-])cc1[N+](=O)[O-],2.6 µM
3,O=C(NCCCN1CCOCC1)c1cc(N(CCBr)CCBr)c([N+](=O)[O-])cc1[N+](=O)[O-],16 µM
4,O=C(NCCCn1ccnc1)c1cc(N(CCCl)CCCl)c([N+](=O)[O-])cc1[N+](=O)[O-],45 µM
5,CN(C)CCNC(=O)c1cc(N(CCCl)CCCl)c([N+](=O)[O-])cc1[N+](=O)[O-],35 µM

# System: EMT6
# Assay: Selectivity ratio of IC50 for EMT6 NTR-ve cells to IC50 forEMT6 NTRpuro cells
# Format: functional, Mus musculus
# Conditions: not given
row,SMILES,Ratio IC50
1,CS(=O)(=O)OCCN(CCCl)c1cc(C(=O)NCC(O)CO)c([N+](=O)[O-])cc1[N+](=O)[O-] (stereo unspecified),344
2,O=C(NCCn1ccnc1)c1cc(N(CCCl)CCCl)c([N+](=O)[O-])cc1[N+](=O)[O-],52
3,O=C(NCCCN1CCOCC1)c1cc(N(CCBr)CCBr)c([N+](=O)[O-])cc1[N+](=O)[O-],3.6
4,O=C(NCCCn1ccnc1)c1cc(N(CCCl)CCCl)c([N+](=O)[O-])cc1[N+](=O)[O-],41
5,CN(C)CCNC(=O)c1cc(N(CCCl)CCCl)c([N+](=O)[O-])cc1[N+](=O)[O-],1.8

# System: WiDr
# Assay: Antiproliferative activity against human wild type WiDr NTR-ve cells after 18 hrs
# Format: functional, cell-based
# Conditions: not given
row,SMILES,IC50
1,CS(=O)(=O)OCCN(CCCl)c1cc(C(=O)NCC(O)CO)c([N+](=O)[O-])cc1[N+](=O)[O-] (stereo unspecified),1230 µM
2,O=C(NCCn1ccnc1)c1cc(N(CCCl)CCCl)c([N+](=O)[O-])cc1[N+](=O)[O-],163 µM
3,O=C(NCCCN1CCOCC1)c1cc(N(CCBr)CCBr)c([N+](=O)[O-])cc1[N+](=O)[O-],134 µM
4,O=C(NCCCn1ccnc1)c1cc(N(CCCl)CCCl)c([N+](=O)[O-])cc1[N+](=O)[O-],106 µM
5,CN(C)CCNC(=O)c1cc(N(CCCl)CCCl)c([N+](=O)[O-])cc1[N+](=O)[O-],62 µM

# System: WiDr
# Assay: Antiproliferative activity against human WiDr NTRneo cells after 18 hrs
# Format: functional, cell-based
# Conditions: not given
row,SMILES,IC50
1,CS(=O)(=O)OCCN(CCCl)c1cc(C(=O)NCC(O)CO)c([N+](=O)[O-])cc1[N+](=O)[O-] (stereo unspecified),6 µM
2,O=C(NCCn1ccnc1)c1cc(N(CCCl)CCCl)c([N+](=O)[O-])cc1[N+](=O)[O-],11 µM
3,O=C(NCCCN1CCOCC1)c1cc(N(CCBr)CCBr)c([N+](=O)[O-])cc1[N+](=O)[O-],57 µM
4,O=C(NCCCn1ccnc1)c1cc(N(CCCl)CCCl)c([N+](=O)[O-])cc1[N+](=O)[O-],37 µM
5,CN(C)CCNC(=O)c1cc(N(CCCl)CCCl)c([N+](=O)[O-])cc1[N+](=O)[O-],66 µM

# System: WiDr
# Assay: Selectivity ratio of IC50 for WiDr NTR-ve cells to IC50 for WiDr NTRneo cells
# Format: functional, Homo sapiens
# Conditions: not given
row,SMILES,Ratio IC50
1,CS(=O)(=O)OCCN(CCCl)c1cc(C(=O)NCC(O)CO)c([N+](=O)[O-])cc1[N+](=O)[O-] (stereo unspecified),328
2,O=C(NCCn1ccnc1)c1cc(N(CCCl)CCCl)c([N+](=O)[O-])cc1[N+](=O)[O-],18
3,O=C(NCCCN1CCOCC1)c1cc(N(CCBr)CCBr)c([N+](=O)[O-])cc1[N+](=O)[O-],2.4
4,O=C(NCCCn1ccnc1)c1cc(N(CCCl)CCCl)c([N+](=O)[O-])cc1[N+](=O)[O-],2.9
5,CN(C)CCNC(=O)c1cc(N(CCCl)CCCl)c([N+](=O)[O-])cc1[N+](=O)[O-],0.9

# System: not listed separately
# Assay: Antiproliferative activity against human wild type Skov3 NTR-ve cells after 18 hrs
# Format: functional, cell-based
# Conditions: not given
row,SMILES,IC50
1,CS(=O)(=O)OCCN(CCCl)c1cc(C(=O)NCC(O)CO)c([N+](=O)[O-])cc1[N+](=O)[O-] (stereo unspecified),1380 µM
2,O=C(NCCn1ccnc1)c1cc(N(CCCl)CCCl)c([N+](=O)[O-])cc1[N+](=O)[O-],438 µM
3,O=C(NCCCN1CCOCC1)c1cc(N(CCBr)CCBr)c([N+](=O)[O-])cc1[N+](=O)[O-],272 µM
4,O=C(NCCCn1ccnc1)c1cc(N(CCCl)CCCl)c([N+](=O)[O-])cc1[N+](=O)[O-],474 µM
5,CN(C)CCNC(=O)c1cc(N(CCCl)CCCl)c([N+](=O)[O-])cc1[N+](=O)[O-],246 µM

# System: not listed separately
# Assay: Antiproliferative activity against human Skov3 NTRneo cells after 18 hrs
# Format: functional, cell-based
# Conditions: SK-OV-3, 18 h
row,SMILES,IC50
1,CS(=O)(=O)OCCN(CCCl)c1cc(C(=O)NCC(O)CO)c([N+](=O)[O-])cc1[N+](=O)[O-] (stereo unspecified),5 µM
2,O=C(NCCn1ccnc1)c1cc(N(CCCl)CCCl)c([N+](=O)[O-])cc1[N+](=O)[O-],4.1 µM
3,O=C(NCCCN1CCOCC1)c1cc(N(CCBr)CCBr)c([N+](=O)[O-])cc1[N+](=O)[O-],34 µM
4,O=C(NCCCn1ccnc1)c1cc(N(CCCl)CCCl)c([N+](=O)[O-])cc1[N+](=O)[O-],18 µM
5,CN(C)CCNC(=O)c1cc(N(CCCl)CCCl)c([N+](=O)[O-])cc1[N+](=O)[O-],44 µM

# System: not listed separately
# Assay: Selectivity ratio of IC50 for Skov3 NTR-ve cells to IC50 for Skov3 NTRneo cells
# Format: functional, Homo sapiens
# Conditions: not given
row,SMILES,Ratio IC50
1,CS(=O)(=O)OCCN(CCCl)c1cc(C(=O)NCC(O)CO)c([N+](=O)[O-])cc1[N+](=O)[O-] (stereo unspecified),286
2,O=C(NCCn1ccnc1)c1cc(N(CCCl)CCCl)c([N+](=O)[O-])cc1[N+](=O)[O-],140
3,O=C(NCCCN1CCOCC1)c1cc(N(CCBr)CCBr)c([N+](=O)[O-])cc1[N+](=O)[O-],7.3
4,O=C(NCCCn1ccnc1)c1cc(N(CCCl)CCCl)c([N+](=O)[O-])cc1[N+](=O)[O-],26
5,CN(C)CCNC(=O)c1cc(N(CCCl)CCCl)c([N+](=O)[O-])cc1[N+](=O)[O-],6

# System: not listed separately
# Assay: Solubility in alpha MEM
# Format: physicochemical
# Conditions: not given
# Summary of the method: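 Solubility (mM) in α-MEM with 5% fetal calf serum at ambient temperature, measured by HPLC.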
row,SMILES,solubility
1,CS(=O)(=O)OCCN(CCCl)c1cc(C(=O)NCC(O)CO)c([N+](=O)[O-])cc1[N+](=O)[O-] (stereo unspecified),2100 µM
2,O=C(NCCn1ccnc1)c1cc(N(CCCl)CCCl)c([N+](=O)[O-])cc1[N+](=O)[O-],500 µM
3,O=C(NCCCN1CCOCC1)c1cc(N(CCBr)CCBr)c([N+](=O)[O-])cc1[N+](=O)[O-],860 µM
4,O=C(NCCCn1ccnc1)c1cc(N(CCCl)CCCl)c([N+](=O)[O-])cc1[N+](=O)[O-],19000 µM

# System: not listed separately
# Assay: Stability in alpha MEM at 37 degC after 24 hrs
# Format: physicochemical
# Conditions: read-out: Stability
# Summary of the method: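 Percent parent compound remaining, by HPLC, after holding in α-MEM with 5% fetal calf serum at 37 °C for 24 h.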
row,SMILES,remaining at 24 h
1,CS(=O)(=O)OCCN(CCCl)c1cc(C(=O)NCC(O)CO)c([N+](=O)[O-])cc1[N+](=O)[O-] (stereo unspecified),74%
2,O=C(NCCn1ccnc1)c1cc(N(CCCl)CCCl)c([N+](=O)[O-])cc1[N+](=O)[O-],94%
3,O=C(NCCCN1CCOCC1)c1cc(N(CCBr)CCBr)c([N+](=O)[O-])cc1[N+](=O)[O-],74%
4,O=C(NCCCn1ccnc1)c1cc(N(CCCl)CCCl)c([N+](=O)[O-])cc1[N+](=O)[O-],70%
5,CN(C)CCNC(=O)c1cc(N(CCCl)CCCl)c([N+](=O)[O-])cc1[N+](=O)[O-],103%
